High-throughput results deposited in PubChem by several laboratories.
This is a sample that favours compounds with a hit; in the whole collection about 3.7% have one here.
CHOP UPR activ – apoptotic UPR (CHOP) activation; AID 449763; actives 0.34% (n = 330,000); activation, % at 10 µM; CHO-CHOP luciferase reporter, luminescence; percent of tunicamycin response over DMSO baseline;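 active = at 10 µM dose, activation of 40% or more, normalized to positive control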;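 note: 100% = tunicamycin at 10 µg/mL and 0% = DMSO alone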
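Material: CHO-CHOP cells, stable luciferase reporter of PERK-eIF2a-CHOP signalling; quantity: 500 reporter cells seeded per well; buffer or medium: F12 medium containing 10% fetal bovine serum; compound: one dose, 10 µM in 0.5% DMSO; incubation: 6 h compound treatment, 37 °C; measured by: Steady-Glo luciferase luminescence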
Dynein transport – blocks dynein driven cargo transport along microtubules; actives 0.47% (n = 220,000); z-score, hits read low; 3617.4 mouse cells, GR-EGFP nuclear translocation imaging; test concentration mostly 20 µM; stimulated with dexamethasone, 1 µM; hits give low values;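 active = plate z-score of nuclear minus cytoplasmic receptor signal below a set negative limit, without overly bright fluorescence or cell loss, cut at about -3.5 in these data, passing the limit was not always enough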;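 note: z-score of nuclear minus cytoplasmic ring GR-EGFP intensity difference per well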
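Buffer or medium: Induction medium lacking tetracycline, stripped serum | Also added: Dexamethasone agonist, 1.0 µM final, for 30 min | Timing: 48 h induction, 1 h compound, 30 min dex at 37 °C | Detection: Formaldehyde fixation, Hoechst nuclear stain, 10x automated fluorescence imaging | Measure: Nuclear versus cytoplasmic GR-EGFP signal, averaged per well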
Mdm2 MdmX PPI – human Mdm2/MdmX binding inhibition. SaOS-2 split-luciferase Mdm2/MdmX complementation, luminescence. inhibition, % at 8 µM. O15151+Q00987. actives 3% (n = 330,000);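 active = inhibition of at least 50% at 8 µM in the primary screen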
B2AR ag – activates human beta-2 adrenergic receptor causing internalization | P07550 | Am2.2-beta2AR cells, FAP receptor internalization, flow cytometry | response, % (concentration not given with the values) | actives 0.43% (n = 340,000);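 active = response above a set limit, near 3 SD of response in nonfluorescent compounds, cut at about 42% in these data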
Target sequence (P07550 whole entry, looked up): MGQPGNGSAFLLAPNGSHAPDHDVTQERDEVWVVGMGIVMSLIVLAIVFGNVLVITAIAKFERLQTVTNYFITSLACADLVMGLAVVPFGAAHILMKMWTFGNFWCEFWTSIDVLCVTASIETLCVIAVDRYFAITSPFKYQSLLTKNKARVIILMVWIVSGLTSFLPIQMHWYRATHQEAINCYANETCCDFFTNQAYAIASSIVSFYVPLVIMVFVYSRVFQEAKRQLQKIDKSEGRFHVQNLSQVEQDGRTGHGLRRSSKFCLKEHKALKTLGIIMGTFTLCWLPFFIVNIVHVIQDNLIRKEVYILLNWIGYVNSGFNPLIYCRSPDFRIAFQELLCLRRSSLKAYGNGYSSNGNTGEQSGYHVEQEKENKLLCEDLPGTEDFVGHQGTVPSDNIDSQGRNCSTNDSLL
XBP1 UPR activ – adaptive UPR (XBP1) activation | CHO-XBP1 luciferase reporter, IRE1-XBP1 UPR activation, luminescence; percent of tunicamycin response, DMSO as zero | activation, % at 20 µM | actives 0.33% (n = 330,000) | AID 463104;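 active = versus positive control, 20 µM dose yields 30% or more activation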;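 note: 100% = tunicamycin at 10 µg/mL and 0% = DMSO only wells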
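Material: CHO cell line with stable XBP1 luciferase reporter; buffer or medium: F12 medium containing 10% fetal bovine serum; compound: single point, 20 µM final compound, 1% DMSO; incubation: 6 h treatment, 37 °C; measured by: glow luminescence from Steady-Glo reagent; evaluation: activation, % of tunicamycin; control set: tunicamycin high, DMSO low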
Mdm2 ligase inh – inhibitors of human Mdm2 E3 ubiquitin ligase. Q00987. cell-based MDM2 ubiquitination luciferase reporter, 2 h; 0 = plate control, 100 = twice control, blank-subtracted. signal enhancement, % at 5 µM. actives 0.11% (n = 210,000);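 active = signal enhancement of 30% or more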;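 note: luminescence tracks abundance of the self-degrading MDM2-luciferase fusion protein; higher signal means inhibition of MDM2 E3 ligase activity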
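test system = mammalian cells stably expressing self-ubiquitinating, self-degrading MDM2 E3–luciferase fusion | quantity = 2000 cells/well | incubation = cell settling 4 h, compound treatment 2 h, both 37 °C | signal = luminescence with SteadyLite reagent, 15 min at room temperature | evaluation = % enhancement relative to plate controls after blank subtraction | benchmarks = plate controls and plate blanks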
Mdm2-MdmX conf – confirmation of human Mdm2/MdmX interaction inhibitors; shares compounds with Mdm2 MdmX PPI; Mdm2-MdmX binding, luminescent assay; inhibition, % at 8 µM; actives 55% (n = 10,000); AID 489028; in the data active = inhibition above about 40%
Full FLuc ctr – counter-screen for Mdm2/MdmX inhibitors: full-length luciferase; shares compounds with Mdm2 MdmX PPI; SaOS-2 full-length luciferase counterscreen, luminescence; inhibition, % at 8 µM; AID 504607; actives 77% (n = 6,200);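 active = mean inhibition at 8 µM reaching about 37%, which flags the compound as non-specific, limit read from the data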;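 note: p53-null SaOS-2 cells with luciferase driven by a doxycycline-inducible promoter; compound on cells about two nights before reading with doxycycline added after day one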
* marks the source's active call; other numbers are inactive results; · = no result shown.

SMILES	CHOP UPR activ	Dynein transport	Mdm2 MdmX PPI	B2AR ag	XBP1 UPR activ	Mdm2 ligase inh	Mdm2-MdmX conf	Full FLuc ctr
CCOC(=O)C1(CCc2ccccc2)CCN(Cc2c(O)cccc2OC)CC1	-3	0.13	55*	19	-5	0	26	·
Cc1ccccc1C1C(C#N)=C2NC(=O)c3c(sc4c3CCCCC4)N2C2=C1C(=O)CC(C)(C)C2 (stereo unspecified)	18	-0.37	82*	·	4	4	63*	38*
CC[C@]12c3[nH]c4cc(-c5ccco5)ccc4c3CCN1C(=O)[C@@H](CC(=O)NC(C)(C)C)C[C@@H]2C(=O)N1CCN(C(=O)C2CC2)CC1	3	·	23	-10	2	·	·	·
CC(C)(C)c1ccc(-n2nc(C(N)=O)c(O)cc2=O)cc1	1	0.98	-17	-2	0	-50	·	·
Cc1ccc(C(C)C)cc1OCC(=O)Nc1nnc(C2CC2)s1	0	·	88*	-4	-2	·	65*	33
O=C(NCCOc1ccccc1)c1cccc2c1C(=O)c1ccc(Cl)cc1S2(=O)=O	5	·	16	-4	1	·	·	·
COc1ccc(C(=O)O/N=C(\N)c2ccc(OC)c(OC)c2)c(OC)c1	-1	·	75*	1	7	·	34	·
COc1cccc(C(=O)Nc2ccc3c(cc2=O)[C@@H](NC(C)=O)CCc2cc(OC)c(OC)c(OC)c2-3)c1	2	·	71*	-4	15	·	66*	99*
Cc1cccc(-c2cc(C(=O)Nc3sc(C)c(C)c3C(N)=O)c3ccccc3n2)c1	-1	1.7	23	16	6	-12	·	·
CC1CCC(=O)N(CCC#N)CC1 (stereo unspecified)	-2	·	16	0	-1	·	·	·
COc1ccccc1S(=O)(=O)NCc1ccc(C(=O)NC2CCC(O)CC2)cc1 (stereo unspecified)	-1	·	1	9	0	·	·	·
CC1CN(c2ccc([N+](=O)[O-])c(NCCOc3ccccc3)c2)CC(C)N1 (stereo unspecified)	-1	·	25	11	-1	·	·	·
CCN1CCCC1CNC(=O)c1ccc2c(c1)N(Cc1ccccc1F)C(=O)c1ccccc1S2(=O)=O (stereo unspecified)	3	·	20	14	-6	·	·	·
COc1cc(/C=C/C(=O)OCC(=O)NCc2ccco2)ccc1O	1	·	54*	-4	-1	·	45*	83*
CS(=O)(=O)Nc1cccc2cccnc12	-1	-0.037	31	15	0	-39	·	·
Cc1ccc(C)c(N2CCN(C(=O)C3CCCN(c4ncnc5c4nc4n5CCCCC4)C3)CC2)c1 (stereo unspecified)	-1	·	35	12	0	·	·	·
Cc1cc(S(=O)(=O)N2CCCC(N3CCOCC3)C2)c(C)cc1Cl (stereo unspecified)	1	·	11	2	-4	·	·	·
O=C(Nc1cc(S(=O)(=O)Nc2ccc(Cl)cc2)ccc1N1CCCCC1)c1ccc(F)cc1Cl	0	-0.92	67*	19	8	14	21	·
CCCCCCCCCC(=O)N[C@@H]1c2cc(OC)c(OC)cc2C[C@H]1OCc1ccccc1	1	·	89*	9	1	·	69*	36
O=C1NCCc2c1[nH]c1ccc([N+](=O)[O-])cc21	-1	-0.8	48	-4	3	-12	·	·
COc1ccc(-c2nc3c(c(=O)n(C)c(=O)n3C)n2CC2CC(c3ccccc3)=NO2)cc1OC (stereo unspecified)	-1	-0.57	61*	8	-4	·	45*	89*
Cc1cc(-c2nnc(CCC(=O)NCc3ccc(OC(F)(F)F)cc3)o2)no1	1	·	4	-1	-1	·	·	·
CC(C)Sc1ncnc2[nH]ncc12	·	·	·	2	·	·	·	·
Cc1ccc(O)c(NC(=O)c2ccco2)c1	4	0.39	21	9	1	24	·	·
O=C1/C(=C\c2ccc(O)c(O)c2)SC(=S)N1Cc1ccccc1	9	·	40	-175	18	·	·	·
SMILES	CHOP UPR activ	Dynein transport	Mdm2 MdmX PPI	B2AR ag	XBP1 UPR activ	Mdm2 ligase inh	Mdm2-MdmX conf	Full FLuc ctr
CCCCn1c(=O)[nH]c(=O)c2c1nc(CN1C(=O)c3ccccc3S1(=O)=O)n2CCC	-1	0.54	-13	0	2	-4	·	·
O=C(CNc1cccc2ccccc12)N/N=C/C(Br)=C/c1ccccc1	2	-0.24	59*	2	1	-15	37	47*
COc1cccc(C=O)c1OCCN1C(=O)c2ccccc2C1=O	1	·	2	4	-3	·	·	·
CCOc1ccccc1CNS(=O)(=O)c1ccc(-c2cnc(C3CC3)o2)cc1	2	·	61*	17	2	·	60*	84*
COc1ccc(C(=O)n2nc(-c3ccc(OC)cc3)nc2N)cc1	-1	0.055	-13	-5	1	-1	·	·
CCN(C(=O)CO/N=C/c1ccc(OC)cc1OC)c1c(N)n(Cc2ccccc2)c(=O)[nH]c1=O	-1	·	-9	1	-1	·	·	·
Cc1ccc(NC(=O)c2cc(C(=O)c3cc(Cl)ccc3O)cn(-c3ccc(C)cc3)c2=O)cc1	2	0.38	88*	24	-1	-5	86*	44*
COc1cc(SC)ccc1C(=O)Nc1ccc(Br)cn1	-5	0.15	60*	-4	-9	-83	48*	126*
CCN(C1CCS(=O)(=O)C1)S(=O)(=O)c1ccc2ccccc2c1 (stereo unspecified)	-1	·	21	-1	-2	·	·	·
